Test results taken from ChEMBL document CHEMBL1151964, “Divergent modes of enzyme inhibition in a homologous structure-activity series” (J Med Chem, 2009).
The source made the active and inactive calls. The calls are words filed in the database; no cut-off is given here.

Columns and labels:
[1] = molecular target: T1, Cruzipain (Trypanosoma cruzi, UniProt P25779); assay: Inhibition of Trypanosoma cruzi cruzain preincubated for 5 mins before substrate addition
In short: (§1)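 Cruzain IC50s were measured from dose-response curves with Triton X-100 in the assay buffer at either 0.01% or 0.001%. At 0.001% Triton, some runs included pre-incubation with BSA.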

[2] = molecular target: T1, Cruzipain; assay: Inhibition of Trypanosoma cruzi cruzain preincubated for 5 mins before substrate addition in presence of 0.001% Triton X-100; in short: as §1
[3] = molecular target: T1, Cruzipain; assay: Inhibition of Trypanosoma cruzi cruzain preincubated for 5 mins before substrate addition in presence of 0.01% Triton X-100; in short: as §1
[4] = molecular target: Cruzipain (Trypanosoma cruzi) (UniProt P25779); assay: Inhibition of Trypanosoma cruzi cruzain at 200 uM preincubated for 5 mins before substrate addition
Sequence of Cruzipain (Trypanosoma cruzi) (P25779 123-467 limits assumed): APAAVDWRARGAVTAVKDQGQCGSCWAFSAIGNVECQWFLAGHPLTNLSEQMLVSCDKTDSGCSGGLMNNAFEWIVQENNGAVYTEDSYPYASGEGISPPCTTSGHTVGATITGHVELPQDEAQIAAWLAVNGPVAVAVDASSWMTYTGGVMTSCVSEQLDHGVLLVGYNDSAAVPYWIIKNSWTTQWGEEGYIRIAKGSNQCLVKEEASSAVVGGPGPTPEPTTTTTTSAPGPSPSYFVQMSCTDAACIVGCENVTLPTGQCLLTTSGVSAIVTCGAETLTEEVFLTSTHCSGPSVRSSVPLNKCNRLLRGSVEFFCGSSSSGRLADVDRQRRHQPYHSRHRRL

[5] = molecular target: Cruzipain (Trypanosoma cruzi) (UniProt P25779); assay: Inhibition of Trypanosoma cruzi cruzain assessed as colloidal aggregates particles formation after 5 mins by flow cytometry
In short: (§2)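 Particle (aggregate) formation was assessed by flow cytometry, with some samples checked by dynamic light scattering. The value is the lowest concentration tested at which particles were seen.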

[6] = molecular target: Cruzipain (Trypanosoma cruzi) (UniProt P25779); assay: Inhibition of Trypanosoma cruzi cruzain assessed as colloidal aggregates particles formation after 5 mins by flow cytometry in presence of 0.001% Triton X-100; in short: as §2
[7] = Inhibition of Beta-lactamase AmpC at 50 uM preincubated for 5 mins before substrate addition
In short: (§3)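 β-Lactamase AmpC inhibition was tested at the concentration stated, both without and with 0.01% Triton X-100. A compound was called an aggregator when its inhibition was detergent-sensitive.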

[8] = molecular target: T1, Cruzipain; assay: Inhibition of Trypanosoma cruzi cruzain preincubated for 5 mins before substrate addition in presence of 0.001% Triton X-100 with 1 mg/ml bovine serum albumin
[9] = molecular target: Cruzipain (Trypanosoma cruzi) (UniProt P25779); settings: 5 uM
[10] = molecular target: Cruzipain (Trypanosoma cruzi) (UniProt P25779); settings: 50 uM
[11] = Inhibition of Beta-lactamase AmpC at 13 uM preincubated for 5 mins before substrate addition; in short: as §3
[12] = molecular target: Cruzipain (Trypanosoma cruzi) (UniProt P25779); assay: Inhibition of Trypanosoma cruzi cruzain assessed as colloidal aggregates particles formation at 3.1 uM after 5 mins by dynamic light scattering assay
[13] = molecular target: T1, Cruzipain; assay: Competitive inhibition of Trypanosoma cruzi cruzain by Lineweaver-Burke plot analysis
[14] = Inhibition of Beta-lactamase AmpC at 100 uM preincubated for 5 mins before substrate addition
In short: (§4)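 AmpC β-lactamase inhibition measured without detergent and with 0.01% Triton X-100, at the compound concentrations listed per compound. A compound was classed as an aggregator if its inhibition was detergent-sensitive.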

[15] = molecular target: Cruzipain (Trypanosoma cruzi) (UniProt P25779); settings: 25 uM
[16] = Inhibition of Beta-lactamase AmpC preincubated for 5 mins before substrate addition in presence of 0.01% Triton X-100; in short: as §4

T1 sequence (P25779 whole entry): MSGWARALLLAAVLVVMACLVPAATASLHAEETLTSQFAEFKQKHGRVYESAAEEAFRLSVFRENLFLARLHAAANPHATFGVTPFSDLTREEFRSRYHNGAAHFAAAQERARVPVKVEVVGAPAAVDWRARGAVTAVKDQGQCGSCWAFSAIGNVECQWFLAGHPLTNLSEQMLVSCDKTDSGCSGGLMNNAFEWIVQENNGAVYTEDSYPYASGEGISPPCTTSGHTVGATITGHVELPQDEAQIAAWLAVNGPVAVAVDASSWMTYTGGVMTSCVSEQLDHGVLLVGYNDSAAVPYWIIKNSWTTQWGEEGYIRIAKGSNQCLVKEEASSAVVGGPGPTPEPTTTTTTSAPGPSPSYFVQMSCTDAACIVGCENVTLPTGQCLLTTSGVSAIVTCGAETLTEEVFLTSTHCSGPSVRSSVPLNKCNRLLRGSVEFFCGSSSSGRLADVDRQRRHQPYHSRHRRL

## Nc1ccccc1-c1nnc(C(=O)NCc2nc3ccccc3[nH]2)o1
[1]
  IC50: 17 µM

## Nc1ccccc1-c1nnc(C(=O)NCc2c(Cl)cccc2Cl)o1
[2]
  IC50: 8 µM

## Nc1ccccc1-c1nnc(C(=O)NCc2csc(-c3cccs3)n2)o1
[3]
  IC50: 2 µM
[1]
  IC50: 2 µM

## Nc1ccccc1-c1nnc(C(=O)NCc2ccnc(N3CCOCC3)c2)o1
[3]
  IC50: 83 µM
[1]
  IC50: 83 µM

## Cc1cccc(C(=O)OCC(=O)Nc2cc(Cl)ccc2Cl)c1
[3]
  IC50: > 200 µM
[4]
  inhibition: 5%

## Nc1ccccc1-c1nnc(C(=O)NCc2cccc(N3CCOCC3)c2)o1
[1]
  IC50: 33 µM

## Nc1ccccc1C(=O)NCC(=O)NC1CCCCC1
[4]
  inhibition: 15%

## Cc1nn(-c2ccccc2)nc1CNC(=O)c1nnc(-c2ccccc2N)o1
[1]
  IC50: 7 µM

## Nc1ccccc1-c1nnc(C(=O)NCCCN2CCCC2=O)o1
[3]
  IC50: > 100 µM
[5]
  Activity: > 200 µM
[1]
  IC50: > 100 µM
[2]
  IC50: > 100 µM
[6]
  Activity: inactive

## Nc1ccccc1-c1nnc(C(=O)NCc2ccc(C(F)(F)F)c(F)c2)o1
[1]
  IC50: 10 µM

## Nc1ccccc1C(=O)OCC(=O)Nc1cc(Cl)ccc1Cl
[1]
  IC50: 58 µM

## Nc1ccccc1-c1nnc(C(=O)Nc2cccc(N3CCCC3)c2)o1
[5]
  Activity: 50 µM
[7]
  inhibition: Active
[8]
  IC50: 99 µM
[1]
  IC50: 7 µM
[2]
  IC50: 7 µM

## CCC(NC(=O)COC(=O)c1cccnc1N)c1ccc(Br)cc1 (stereo not drawn)
[1]
  IC50: 84 µM
[6]
  Activity: 250 nM
[4]
  inhibition: 65%

## CCN1CCC[C@H]1CNC(=O)c1nnc(-c2ccccc2N)o1
[3]
  IC50: > 100 µM
[5]
  Activity: > 200 µM
[1]
  IC50: > 100 µM
[2]
  IC50: > 100 µM
[6]
  Activity: inactive

## Nc1ccccc1-c1nnc(C(=O)NCc2ccccc2OC2CCOCC2)o1
[1]
  IC50: 42 µM

## Nc1ccccc1-c1nnc(C(=O)NC2CCNCC2)o1
[1]
  IC50: > 100 µM

## Nc1ccccc1-c1nnc(C(=O)Nc2nnc(-c3ccc(Cl)cc3)s2)o1
[3]
  IC50: 4 µM
[1]
  IC50: 4 µM

## Cc1cc2cc(NC(=O)c3nnc(-c4ccccc4N)o3)ccc2[nH]1
[3]
  IC50: > 100 µM
[1]
  IC50: 6 µM
[2]
  IC50: 6 µM

## Nc1ccccc1-c1nnc(C(=O)NCc2ccc(Cn3cccn3)cc2)o1
[1]
  IC50: 8 µM

## CCN(CC)c1ccc(NC(=O)c2nnc(-c3ccccc3N)o2)cc1
[1]
  IC50: 36 µM

## Cc1ccc(CNC(=O)c2nnc(-c3ccccc3N)o2)o1
[1]
  IC50: 14 µM

## Nc1ccccc1-c1nnc(C(=O)NCc2cccc3nsnc23)o1
[1]
  IC50: 6 µM

## Cc1cc(NC(=O)c2nnc(-c3ccccc3N)o2)[nH]n1
[1]
  IC50: 11 µM
[2]
  IC50: 11 µM

## Nc1ncccc1C(=O)OCC(=O)NC1CCCCCC1
[1]
  IC50: 87 µM
[6]
  Activity: 250 nM
[4]
  inhibition: 68%

## Nc1ccccc1-c1nnc(C(=O)NCCN2CCNC2=O)o1
[1]
  IC50: > 100 µM

## Nc1ccccc1-c1nnc(C(=O)NCc2ccc(Oc3ccccc3)cc2)o1
[3]
  IC50: 6 µM
[1]
  IC50: 6 µM

## Nc1ccccc1-c1nnc(C(=O)NCc2ccccc2N2CCOCC2)o1
[1]
  IC50: 38 µM

## Nc1ccccc1-c1nnc(C(=O)N[C@H]2CCCCNC2=O)o1
[1]
  IC50: > 100 µM

## Nc1ccccc1-c1nnc(C(=O)Nc2cc(-c3cccs3)[nH]n2)o1
[9]
  inhibition: Active
[10]
  inhibition: Active

## Nc1ncccc1C(=O)OCC(=O)Nc1ccc2c(c1)OCCO2
[3]
  IC50: 182 µM
[4]
  inhibition: 51%

## Nc1ccccc1-c1nnc(C(=O)Nc2ccc(N3CCOCC3)cc2)o1
[3]
  IC50: 62 µM
[1]
  IC50: 62 µM

## Nc1ccccc1-c1nnc(C(=O)Nc2ccc3oc4c(c3c2)CCCC4)o1
[5]
  Activity: > 100 µM
[7]
  inhibition: Active
[1]
  IC50: 2 µM
[2]
  IC50: 2 µM

## CC1C2CCC(C)(C2)C1NC(=O)c1nnc(-c2ccccc2N)o1 (stereo not drawn)
[1]
  IC50: 36 µM

## Nc1ccccc1-c1nnc(C(=O)NCCN2CCOCC2)o1
[3]
  IC50: > 100 µM
[1]
  IC50: > 100 µM
[2]
  IC50: > 100 µM

## CC(C)(C)c1cc(NC(=O)c2nnc(-c3ccccc3N)o2)n[nH]1
[5]
  Activity: 3.1 µM
[11]
  inhibition: Active

## Cc1ccc(-c2cc(NC(=O)c3nnc(-c4ccccc4N)o3)[nH]n2)cc1
[1]
  IC50: 0.5 µM
[2]
  IC50: 0.5 µM

## Cn1ccc(NC(=O)c2nnc(-c3ccccc3N)o2)n1
[3]
  IC50: > 100 µM
[5]
  Activity: 200 µM
[1]
  IC50: > 100 µM
[2]
  IC50: > 100 µM

## Nc1ccccc1-c1nnc(C(=O)NCc2ccnc(N3CCSCC3)c2)o1
[1]
  IC50: 23 µM

## Nc1ccccc1-c1nnc(C(=O)NCc2cccc(-n3cccn3)c2)o1
[1]
  IC50: 17 µM

## O=C(COC(=O)c1ccccn1)Nc1cc(Cl)ccc1Cl
[3]
  IC50: > 200 µM
[4]
  inhibition: 16%

## Nc1ncccc1C(=O)OCC(=O)Nc1ccccc1OC(F)F
[3]
  IC50: 126 µM
[4]
  inhibition: 58%

## CC(C)(C)c1cc(NC(=O)c2nnc(-c3ccccc3N)o2)[nH]n1
[1]
  IC50: 2 µM
[2]
  IC50: 2 µM

## Nc1ncccc1C(=O)NCC(=O)NC1CCCCC1
[4]
  inhibition: 16%

## NC(=O)c1ccsc1NC(=O)COC(=O)c1cc(Br)ccc1N
[3]
  IC50: 90 µM
[4]
  inhibition: 61%

## CC(NC(=O)c1nnc(-c2ccccc2N)o1)C12CC3CC(CC(C3)C1)C2 (stereo not drawn)
[3]
  IC50: 18 µM
[1]
  IC50: 18 µM

## COc1cc(CNC(=O)c2nnc(-c3ccccc3N)o2)cc(OC)c1OC
[1]
  IC50: > 100 µM

## Nc1ccccc1-c1nnc(C(=O)Nc2cc(-c3cccs3)n[nH]2)o1
[8]
  IC50: 102 µM
[1]
  IC50: 1 µM
[2]
  IC50: 1 µM

## Nc1ccccc1-c1nnc(C(=O)N[C@@H]2c3ccccc3C[C@@H]2O)o1
[1]
  IC50: 32 µM

## Nc1ccccc1-c1nnc(C(=O)NC2CCc3ccccc32)o1 (stereo not drawn)
[1]
  IC50: 17 µM

## COc1ccc(-c2cc(NC(=O)c3nnc(-c4ccccc4N)o3)n[nH]2)cc1
[5]
  Activity: 3.1 µM
[12]
  Activity: Active
[1]
  IC50: 0.2 µM
[2]
  IC50: 0.2 µM
[11]
  inhibition: Active

## Nc1ccccc1-c1nnc(C(=O)NCCCn2ccnc2)o1
[1]
  IC50: > 100 µM

## Cn1nccc1NC(=O)c1nnc(-c2ccccc2N)o1
[3]
  IC50: > 100 µM
[1]
  IC50: > 100 µM

## Nc1ccccc1-c1nnc(C(=O)Nc2nc(-c3ccc(Cl)cc3)cs2)o1
[1]
  IC50: 3 µM

## Nc1ccccc1-c1nnc(C(=O)Nc2cc(-c3ccccc3)[nH]n2)o1
[1]
  IC50: 0.8 µM
[2]
  IC50: 0.8 µM

## Nc1ccccc1-c1nnc(C(=O)NCc2c(N)cccc2F)o1
[1]
  IC50: 52 µM

## Nc1ccccc1-c1nnc(C(=O)NCc2ccc3c(c2)OCO3)o1
[1]
  IC50: 6 µM

## Nc1ncccc1C(=O)OCC(=O)Nc1cc(Cl)ccc1Cl
[13]
  Ki: 32 µM
[14]
  inhibition: Active
[8]
  IC50: 116 µM
[15]
  inhibition: Active
[1]
  IC50: 77 µM
[16]
  inhibition: inactive
[2]
  IC50: 27 µM
[6]
  Activity: 250 nM
[4]
  inhibition: 79%

## Cc1cc(NC(=O)c2nnc(-c3ccccc3N)o2)n[nH]1
[5]
  Activity: 50 µM
[7]
  inhibition: inactive

## COc1ccc(OC)c(CNC(=O)c2nnc(-c3ccccc3N)o2)c1
[8]
  IC50: 45 µM
[1]
  IC50: 8 µM
[2]
  IC50: 8 µM

## Nc1ccccc1-c1nnc(C(=O)Nc2ccc3[nH]ncc3c2)o1
[1]
  IC50: 41 µM

## Nc1ccccc1-c1nnc(C(=O)NC2Cc3ccccc3C2)o1
[3]
  IC50: 11 µM
[1]
  IC50: 11 µM
